Here are results for 23 compounds from ChEMBL document CHEMBL1155361, “Anti-oxidant, anti-fungal and anti-leishmanial activities of novel 3-[4-(1H-imidazol-1-yl) phenyl]prop-2-en-1-ones” (Eur J Med Chem, 2009).

As a reminder, the IC50 is the concentration needed to halve the response being measured. A higher IC50 goes with weaker potency.

In brackets after ≈: the same amount, converted by molar mass.

For one experiment, the system named is Trichoderma viride. The experiment is described as follows: Antimicrobial activity against Trichoderma viride at 100 ug/ml after 24 hrs by cup diffusion method. In kind it is functional. Conditions: for zone of inhibition at 100 µg/mL: read-out: DIZ. The method, boiled down: (§1)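 Cup diffusion on fungus-inoculated potato dextrose agar plates, with samples in DMSO. Incubated at 30 °C. Read the diameter of the clear inhibition zone surrounding the sample.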

The subject of another experiment is Yarrowia lipolytica. Kind of experiment: Antimicrobial activity against Candida lipolytica at 100 ug/ml after 24 hrs by cup diffusion method. The format is functional. The settings on record: for zone of inhibition at 100 µg/mL: read-out: DIZ. The method, boiled down:
as §1

The next experiment has as its system Leishmania major. Kind of experiment: Antileishmanial activity against Leishmania major promastigotes after 72 hrs. In kind it is functional, organism-based. The gist of the method: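 Cultured Leishmania major parasites in M199 with 10% foetal bovine serum, 25 mM HEPES, and penicillin/streptomycin, at 24 °C with shaking. Harvested log-phase cells and diluted them to 2 × 10^6 cells/ml. Made 1 mg/ml DMSO stocks and serially diluted them in medium. Used DMSO as the negative control and amphotericin B as the positive control.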

The next experiment relates to Aspergillus niger. The experiment is described as follows: Antimicrobial activity against Aspergillus niger at 100 ug/ml after 24 hrs by cup diffusion method. The settings on record: for zone of inhibition at 100 µg/mL: read-out: DIZ. The format is functional. The method, boiled down:
as §1

Experiment [1] in a line: Antioxidant activity assessed as superoxide radical scavenging activity at 0.5 mM by NBT reduction assay. In kind it is functional. The gist of the method: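 Superoxide generated by an NADH/phenazine methosulphate system. The mix held 40 µl of 280 µM NADH, 40 µl of 80 µM NBT, 20 µl of 8 µM PMS, 10 µl of 1 mM sample in DMSO, and 0.1 M phosphate buffer pH 7.4 (concentrations are of the added solutions). Ran at room temperature, read formazan at 560 nm, and calculated %RSA = 100 − (OD test/OD control × 100).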

In a further experiment the test system is Aspergillus fumigatus. The experiment is described as follows: Antimicrobial activity against Aspergillus fumigatus at 100 ug/ml after 24 hrs by cup diffusion method. The settings on record: for zone of inhibition at 100 µg/mL: read-out: DIZ. The format is functional. The gist of the method:
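Cup diffusion on potato dextrose agar plates inoculated with the fungus, with samples dissolved in DMSO. Incubated at 45 °C for A. fumigatus. Read the diameter of the clear zone of inhibition around the sample.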

Consider `O=C(/C=C/c1ccc(-n2ccnc2)cc1)c1cccc(O)c1`, for which the zone of inhibition at 100 µg/mL in the experiment with Trichoderma viride is 6 mm; in the experiment with Yarrowia lipolytica, 5 mm; in the experiment with Aspergillus niger, 5 mm; with Aspergillus fumigatus, 5 mm. Further, in the experiment with Leishmania major, the half-inhibitory concentration (IC50) came out at 0.96 µg/mL (≈ 3.31 µM). Moreover, the Activity in experiment [1] amounted to 8.65%.

For `COc1ccc(C(=O)/C=C/c2ccc(-n3ccnc3)cc2)cc1`, the zone of inhibition at 100 µg/mL with Trichoderma viride was determined as 6 mm; in the experiment on Yarrowia lipolytica it was 6 mm; in the experiment with Aspergillus niger, 3 mm; in the experiment on Aspergillus fumigatus, 17 mm. In the experiment with Leishmania major, this compound returned an IC50 of 0.98 µg/mL (≈ 3.22 µM). Besides, the Activity in experiment [1] stood at 66%.

On to `O=C(/C=C/c1ccc(-n2ccnc2)cc1)c1cccc(F)c1F`, for which the zone of inhibition at 100 µg/mL in the experiment on Trichoderma viride came out at 4 mm; in the experiment with Yarrowia lipolytica it was 3 mm; with Aspergillus niger, 4 mm; with Aspergillus fumigatus, 19 mm. This compound returned an IC50 in the experiment on Leishmania major of 0.83 µg/mL (≈ 2.67 µM). Also, in experiment [1], the Activity is 16.7%.

As for `O=C(/C=C/c1ccc(-n2ccnc2)cc1)c1ccccc1Cl`, the zone of inhibition at 100 µg/mL in the experiment on Trichoderma viride was found to be 5 mm; in the experiment on Yarrowia lipolytica, 5 mm; in the experiment on Aspergillus niger, 5 mm; with Aspergillus fumigatus, 19 mm. This compound came in with a concentration for half-maximal inhibition (IC50) with Leishmania major of 0.93 µg/mL (≈ 3.01 µM). Also, the Activity in experiment [1] came to 70.4%.

Consider `CCCOC(=O)c1cc(O)c(O)c(O)c1`, for which the Activity in experiment [1] was 91.3%.

For the compound `O=C(/C=C/c1ccc(-n2ccnc2)cc1)c1c(F)cccc1F`, the zone of inhibition at 100 µg/mL in the experiment on Trichoderma viride came to 5 mm; with Yarrowia lipolytica it was 7 mm; in the experiment with Aspergillus niger, 4 mm; in the experiment with Aspergillus fumigatus, 15 mm. Also, the IC50 with Leishmania major was found to be 0.97 µg/mL (≈ 3.13 µM). Moreover, the Activity in experiment [1] was found to be 69.5%.

Consider `O=C(/C=C/c1ccc(-n2ccnc2)cc1)c1c(Cl)cccc1Cl`, for which the zone of inhibition at 100 µg/mL came to 6 mm in the experiment with Trichoderma viride, 7 mm with Yarrowia lipolytica, 4 mm in the experiment with Aspergillus niger and 20 mm with Aspergillus fumigatus. The IC50 in the experiment with Leishmania major is 0.67 µg/mL (≈ 1.95 µM). In experiment [1], the Activity came to 47.7%.

Regarding `COc1ccc(C(=O)/C=C/c2ccc(-n3ccnc3)cc2)cc1OC`, the zone of inhibition at 100 µg/mL was determined as 4 mm in the experiment with Trichoderma viride, 4 mm in the experiment on Yarrowia lipolytica, 3 mm in the experiment on Aspergillus niger and 10 mm in the experiment with Aspergillus fumigatus. Moreover, in the experiment on Leishmania major, the IC50 is 0.82 µg/mL (≈ 2.45 µM). Besides, the Activity in experiment [1] came out at 51%.

For `O=C(/C=C/c1ccc(-n2ccnc2)cc1)c1ccc(Cl)cc1Cl`, the zone of inhibition at 100 µg/mL with Trichoderma viride turned out to be 2 mm; in the experiment on Yarrowia lipolytica, 4 mm; in the experiment on Aspergillus niger it was 1 mm; in the experiment with Aspergillus fumigatus, 15 mm. Moreover, the IC50 with Leishmania major amounted to 0.72 µg/mL (≈ 2.1 µM). Also, the Activity in experiment [1] came to 3.3%.

Consider `O=C(/C=C/c1ccc(-n2ccnc2)cc1)c1ccc(I)cc1`, for which the zone of inhibition at 100 µg/mL is 2 mm with Trichoderma viride, 3 mm in the experiment with Yarrowia lipolytica, 2 mm in the experiment with Aspergillus niger and 10 mm in the experiment with Aspergillus fumigatus. This compound also displayed an IC50 in the experiment on Leishmania major of 0.92 µg/mL (≈ 2.3 µM). Also, in experiment [1], the Activity came to 40.4%.

Consider `COc1cccc(C(=O)/C=C/c2ccc(-n3ccnc3)cc2)c1`, for which the zone of inhibition at 100 µg/mL worked out at 8 mm with Trichoderma viride, 7 mm in the experiment on Yarrowia lipolytica, 3 mm in the experiment with Aspergillus niger and 16 mm with Aspergillus fumigatus. For the same compound, the IC50 in the experiment on Leishmania major was determined as 0.98 µg/mL (≈ 3.22 µM). For the same compound, in experiment [1], the Activity amounted to 83.9%.

For `O=C(/C=C/c1ccc(-n2ccnc2)cc1)c1ccc(Cl)c(Cl)c1Cl`, the zone of inhibition at 100 µg/mL in the experiment with Trichoderma viride worked out at 6 mm; with Yarrowia lipolytica it was 6 mm; in the experiment with Aspergillus niger it was 1 mm; in the experiment with Aspergillus fumigatus, 10 mm. In addition, the midpoint of inhibition in the experiment on Leishmania major, the IC50, lay at 0.63 µg/mL (≈ 1.67 µM). Besides, the Activity in experiment [1] turned out to be 2.4%.

As to `O=C(/C=C/c1ccc(-n2ccnc2)cc1)c1ccc(Cl)cc1`, the zone of inhibition at 100 µg/mL in the experiment with Trichoderma viride came out at 9 mm; with Yarrowia lipolytica, 10 mm; in the experiment with Aspergillus niger, 8 mm; in the experiment with Aspergillus fumigatus, 20 mm. In the experiment with Leishmania major, this compound came in with an IC50 of 0.92 µg/mL (≈ 2.98 µM). Besides, the Activity in experiment [1] came to 90.1%.

As to `O=C(/C=C/c1ccc(-n2ccnc2)cc1)c1ccccc1F`, the zone of inhibition at 100 µg/mL in the experiment on Trichoderma viride worked out at 5 mm; in the experiment on Yarrowia lipolytica it was 5 mm; in the experiment with Aspergillus niger, 3 mm; in the experiment on Aspergillus fumigatus, 17 mm. In addition, the IC50 in the experiment with Leishmania major stood at 0.98 µg/mL (≈ 3.35 µM). The Activity in experiment [1] came out at 79.2%.

As for `O=C(/C=C/c1ccc(-n2ccnc2)cc1)c1ccccc1Br`, the zone of inhibition at 100 µg/mL in the experiment with Trichoderma viride came out at 2 mm; in the experiment with Yarrowia lipolytica, 3 mm; in the experiment with Aspergillus niger it was 4 mm; in the experiment on Aspergillus fumigatus it was 18 mm. Also, the IC50 with Leishmania major is 0.86 µg/mL (≈ 2.43 µM). In experiment [1], the Activity stood at 76%.

On to `O=C(/C=C/c1ccc(-n2ccnc2)cc1)c1ccc(Br)cc1`, for which the zone of inhibition at 100 µg/mL was found to be 9 mm in the experiment with Trichoderma viride, 8 mm with Yarrowia lipolytica, 4 mm with Aspergillus niger and 18 mm with Aspergillus fumigatus. For the same compound, the IC50 in the experiment on Leishmania major amounted to 0.86 µg/mL (≈ 2.43 µM). In experiment [1], the Activity was 42.1%.

With NYSTATIN, the inhibition zone (IZ) in the experiment on Trichoderma viride came to 17 mm; in the experiment with Yarrowia lipolytica, 16 mm; with Aspergillus niger, 10 mm; in the experiment with Aspergillus fumigatus, 22 mm.

On to `O=C(/C=C/c1ccc(-n2ccnc2)cc1)c1ccc(F)c(F)c1`, for which the zone of inhibition at 100 µg/mL with Trichoderma viride is 3 mm; with Yarrowia lipolytica it was 4 mm; with Aspergillus niger, 4 mm; in the experiment on Aspergillus fumigatus it was 18 mm. In the experiment with Leishmania major, this compound showed an IC50 of 0.89 µg/mL (≈ 2.87 µM). In addition, the Activity in experiment [1] was found to be 8.3%.

`O=C(/C=C/c1ccc(-n2ccnc2)cc1)c1ccccc1`: the zone of inhibition at 100 µg/mL in the experiment with Trichoderma viride is 3 mm; with Yarrowia lipolytica it was 4 mm; in the experiment with Aspergillus niger it was 4 mm; in the experiment on Aspergillus fumigatus, 18 mm. In addition, the IC50 in the experiment with Leishmania major came out at 0.91 µg/mL (≈ 3.32 µM). Also, the Activity in experiment [1] is 81.9%.

As for `C[C@@H]1[C@H](O)[C@@H](C)/C=C/C=C/C=C/C=C/C=C/C=C/C=C/[C@H](O[C@@H]2O[C@H](C)[C@@H](O)[C@H](N)[C@@H]2O)C[C@@H]2O[C@](O)(C[C@@H](O)C[C@@H](O)[C@H](O)CC[C@@H](O)C[C@@H](O)CC(=O)O[C@H]1C)C[C@H](O)[C@H]2C(=O)O` [AMPHOTERICIN B], in the experiment on Leishmania major, 0.56 µg/mL (≈ 0.606 µM) corresponded to half-maximal inhibition (IC50).

Consider `O=C(/C=C/c1ccc(-n2ccnc2)cc1)c1cc(Cl)ccc1Cl`, for which the zone of inhibition at 100 µg/mL with Trichoderma viride stood at 10 mm; in the experiment with Yarrowia lipolytica, 10 mm; in the experiment with Aspergillus niger it was 6 mm; with Aspergillus fumigatus, 19 mm. The compound also returned an IC50 with Leishmania major of 0.99 µg/mL (≈ 2.88 µM). In experiment [1], the Activity was found to be 18.8%.

On to `O=C(/C=C/c1ccc(-n2ccnc2)cc1)c1ccc(Cl)c(Cl)c1`, for which the zone of inhibition at 100 µg/mL with Trichoderma viride was determined as 6 mm; in the experiment with Yarrowia lipolytica, 7 mm; in the experiment with Aspergillus niger, 2 mm; in the experiment with Aspergillus fumigatus it was 10 mm. The same compound displayed a half-maximal inhibitory concentration (IC50) with Leishmania major of 0.99 µg/mL (≈ 2.88 µM). The Activity in experiment [1] stood at 0.4%.

Turning to `O=C(/C=C/c1ccc(-n2ccnc2)cc1)c1ccc(F)cc1`, the zone of inhibition at 100 µg/mL in the experiment on Trichoderma viride came out at 1 mm; in the experiment with Yarrowia lipolytica, 1 mm; in the experiment with Aspergillus niger it was 2 mm; in the experiment with Aspergillus fumigatus, 1 mm. The compound further gave an IC50 in the experiment on Leishmania major of 0.71 µg/mL (≈ 2.43 µM). Further, the Activity in experiment [1] was 64.5%.
